Laboratory results reported in PubChem BioAssay.
Activity calls are given as the source filed them.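 Rule for the calls, unless noted: active = visually confirmed hit in the image check and inhibition above 20%; inconclusive = visually confirmed hit but inhibition not above 20%; inactive = no visual hit in the image check.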

Legend:
[1] = inhibitors of TNFa-induced NFkB p65 translocation, primary screen, imaging, HUVEC, MLSMR starter and 10KST1 sets (AID 438;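 active = inhibition above 20% together with a positive visual image hit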;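 note: compound added about 3h40 before a 20 min TNFalpha stimulation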;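 for inhibition: signal is the nuclear over cytoplasmic p65 intensity ratio per well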); conditions: HUVEC TNFa-induced p65 nuclear translocation; cell count: measured here: nuclei count (cytotoxicity indicator), at 2.08 µM; inhibition: at 2 µM, stronger effect = higher value, 0% TNFa-plus-vehicle, 100% no-TNFa wells
[2] = endothelial E-selectin expression blockers – imaging, HUVEC, immunofluorescence, MLSMR starter and 10KST1 sets, primary screen (AID 487); conditions: HUVEC TNFalpha-induced E-selectin immunofluorescence imaging, at 2 µM; inhibition: stronger effect = higher value; nuclei count: measured here: cell number, toxicity;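 for inhibition: signal is fraction of cell area covered by stained E-selectin grains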;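 for nuclei count: 100% = median nuclei count of all wells on the same plate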
[3] = Primary imaging screen for DUSP6 inhibitors that restore phospho-Erk in transfected HeLa cells, chemical complementation (AID 609;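 active = compounds giving at least 50% inhibition in the cell-based MKP-3 phosphatase rescue imaging test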;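 for inhibition: phospho-Erk level distribution per well compared with pooled transfected vehicle control wells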); conditions: HeLa MKP-3 transfected, phospho-Erk imaging KS statistic, at 10 µM, cells stimulated with TPA for 15 min
[4] = target: Dual specificity protein phosphatase 6 (Homo sapiens) (UniProt Q16828); assay: as above; conditions: HeLa MKP-3 transfected, phospho-Erk imaging KS statistic; at 10 µM; stronger effect = higher value; cells stimulated with TPA for 15 min
Dual specificity protein phosphatase 6 (Homo sapiens), sequence (Q16828 whole entry, looked up): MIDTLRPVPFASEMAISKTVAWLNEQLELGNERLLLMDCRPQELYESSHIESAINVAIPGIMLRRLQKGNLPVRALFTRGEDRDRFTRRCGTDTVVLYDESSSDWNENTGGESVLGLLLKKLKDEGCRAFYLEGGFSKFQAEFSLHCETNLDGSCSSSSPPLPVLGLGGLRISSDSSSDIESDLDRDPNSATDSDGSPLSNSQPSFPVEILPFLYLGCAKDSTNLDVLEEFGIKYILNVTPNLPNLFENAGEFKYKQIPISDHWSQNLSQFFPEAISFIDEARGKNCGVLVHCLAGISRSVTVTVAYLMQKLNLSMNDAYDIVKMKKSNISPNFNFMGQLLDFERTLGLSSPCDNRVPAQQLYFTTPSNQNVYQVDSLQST

[5] = target: Voltage-gated potassium channel subunit beta-2 (Rattus norvegicus) (UniProt P62483); assay: inhibitors of rat Kvbeta2 reductase activity – biochemical, NADPH fluorescence, primary screen (AID 622;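 active = fluorescence slope higher than the sample average by over 3 SD, cut at about -0.22 in these data, passing the limit was not always enough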;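 note: slope of raw intensity against log time taken from 70 to 1610 s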); conditions: recombinant KvBeta, 4-cyanobenzaldehyde reduction, at 10 µM, stronger effect = higher value
Voltage-gated potassium channel subunit beta-2 (Rattus norvegicus), sequence (P62483 whole entry, looked up): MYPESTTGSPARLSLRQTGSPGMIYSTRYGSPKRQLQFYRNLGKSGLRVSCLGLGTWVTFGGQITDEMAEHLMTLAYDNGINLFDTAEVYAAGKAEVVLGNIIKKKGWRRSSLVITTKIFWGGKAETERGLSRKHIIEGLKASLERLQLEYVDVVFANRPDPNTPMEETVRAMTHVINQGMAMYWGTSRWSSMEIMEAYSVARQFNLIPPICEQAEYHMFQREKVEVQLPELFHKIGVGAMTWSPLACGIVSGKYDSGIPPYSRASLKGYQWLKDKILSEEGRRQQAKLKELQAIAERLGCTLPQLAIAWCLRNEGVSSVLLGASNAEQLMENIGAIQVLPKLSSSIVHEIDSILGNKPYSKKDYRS

[6] = target: Voltage-gated potassium channel subunit beta-2 (Rattus norvegicus) (UniProt P62483); assay: enhancers of rat Kvbeta2 NADPH turnover – biochemical, NADPH fluorescence, primary screen (AID 623;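 active = NADPH fluorescence slope more negative than the mean of all samples by about 3 SD, 99.7% confidence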;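 note: fluorescence intensity change per second fitted from 20 to 320 s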); conditions: Recombinant KvBeta, NADPH fluorescence decrease slope, 10 min; at 10 µM; stronger effect = lower value
[7] = target: Muscarinic acetylcholine receptor M4 (Homo sapiens) (UniProt P08173); assay: M4-linked GIRK flux change, two-sided – cell-based, HEK293 M4/GIRK, thallium flux, BTC-AM, M4 allosteric agonist project, primary screen (AID 625;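 active = fluorescence slope after compound addition differing from the mean of all tested samples at 99.7% confidence, mostly higher but some lower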;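 note: thallium influx through GIRK channels coupled to M4 in HEK293 cells with BTC-AM dye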); conditions: at 10 µM, actives lie on both sides
Muscarinic acetylcholine receptor M4 (Homo sapiens), sequence (P08173 whole entry, looked up): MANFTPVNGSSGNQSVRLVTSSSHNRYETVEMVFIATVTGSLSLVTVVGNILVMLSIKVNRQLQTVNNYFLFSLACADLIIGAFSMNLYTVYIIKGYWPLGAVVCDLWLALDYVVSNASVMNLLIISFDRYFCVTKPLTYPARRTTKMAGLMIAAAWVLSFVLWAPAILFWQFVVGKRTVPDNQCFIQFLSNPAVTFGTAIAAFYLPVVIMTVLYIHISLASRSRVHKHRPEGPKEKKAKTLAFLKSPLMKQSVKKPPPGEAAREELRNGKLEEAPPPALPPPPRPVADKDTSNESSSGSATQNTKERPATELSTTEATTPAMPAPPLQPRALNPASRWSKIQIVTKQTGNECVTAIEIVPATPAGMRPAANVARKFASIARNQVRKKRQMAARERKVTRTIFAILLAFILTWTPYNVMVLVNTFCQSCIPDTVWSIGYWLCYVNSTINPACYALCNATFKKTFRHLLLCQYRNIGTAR
Summary of the method: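 Assay system: HEK293 cells with M4 receptor and GIRK channels / Controls: carbachol and DMSO controls / Schedule: 1 h dye loading, 2 min kinetic read / Technique: kinetic fluorescence with BTC-AM dye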

[8] = inhibitors of larval lipid processing in zebrafish, primary screen, whole organism, PED6 fluorescence, gall bladder and intestine (AID 686;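 active = a full or partial loss of lipid-probe fluorescence in the fish gall bladder, intestine or both, judged by eye; inactive = no fluorescence loss, or compound toxic to the fish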;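 note: larvae 5 to 7 days old with five fish per well; signal comes from phospholipase A2 cleavage of quenched PED6 carried via bile; overnight exposure to compound and PED6 before scoring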); conditions: Zebrafish larvae PED6 lipid processing, fluorescence scoring; screened at 20 µM (by protocol)
Summary of the method: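 Doses: 20 µM single dose. Test system: live zebrafish larvae aged 5-7 days, whole organism. Quantity: five larvae per well. Measured by: By-eye fluorescence microscopy. Reagent: ingested quenched lipid PED6 at 100 nM. Read-out: visual per-well fluorescence inhibition score. Times: overnight exposure of larvae to compound plus PED6.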

[9] = loss of swimming-algae plug formation – whole organism, Chlamydomonas reinhardtii, WT vs cilia-less mutant, absorbance, 96-well, primary screen (AID 463189;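 active = inhibition at or above 50% relative to wild type and mutant plate controls; inactive = inhibition below 50%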;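 note: 0% = wild type cc124 cells in DMSO and 100% = ciliumless bld1 mutant cells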); conditions: Chlamydomonas reinhardtii gravitaxis, OD600 absorbance, 2 days; at 10 µM; stronger effect = higher value
[10] = measured here: cell density z-score
[11] = measured here: nuclear c-Myc green intensity z-score
[12] = measured here: nuclear pErk red intensity z-score, stronger effect = higher value

SMILES	cell count [1]	inhibition [1]	inhibition [2]	nuclei count [2] [%]	z-score [3, 10]	z-score [3, 11]	z-score [3, 12]	inhibition [4]	fluorescence slope [5]	NADPH fluorescence slope [6]	fluorescence slope [7]	outcome [8]	inhibition [9]
O=C(O)c1ccnc(C(=O)O)c1	585	-4.6% (inactive)	-82% (inactive)	145	0.403	0.277	1	-4.59% (inactive)	-0.434 (inactive)	-0.000101 (inactive)	0.00626 (inactive)	inactive	24.1% (inactive)
CCCC1Cc2c(sc3nc(SC)nc(N)c23)CO1 (stereo unspecified)	489	-14.7% (inactive)	27.8% (inactive)	170	-0.331	0.0787	0.594	-3.97% (inactive)	-0.47 (inactive)	-4.4e-05 (inactive)	0.00573 (inactive)	inactive	27.7% (inactive)
COCCNc1ncnc2c1cnn2-c1ccc(Cl)cc1	534	-25.3% (inactive)	11.8% (inactive)	184	1.76	-0.928	-0.638	23.4% (inactive)	-0.429 (inactive)	-5.8e-05 (inactive)	0.00652 (inactive)	inactive	6.55% (inactive)
C=CCn1c(=N)c(C(=O)OCC)cc2c(=O)n3cccc(C)c3nc21	614	5.3% (inactive)	-125% (inactive)	149	-2.08	1.41	1.9	-9.66% (inactive)	-0.114 (inactive)	-2e-05 (inactive)	0.00285 (inactive)	inactive	159% (active)
CN=C(c1ccco1)n1c(=S)nc(-c2ccco2)n(C)c1=S	339	-5.2% (inactive)	-204% (inactive)	126	0.329	-0.895	-0.461	-2.59% (inactive)	-0.522 (inactive)	-0.000102 (inactive)	0.00396 (inactive)	inactive	28.5% (inactive)
Cc1cc2ccccc2cc(C)c1=O	388	-6.2% (inactive)	-120% (inactive)	168	1.48	0.00969	-1.01	-0.584% (inactive)	-0.453 (inactive)	-9e-05 (inactive)	0.00444 (inactive)	inactive	-12% (inactive)
Cc1ccc(C(=O)C2C(c3cccs3)NC(=O)NC2(O)C(F)(F)F)cc1 (stereo unspecified)	716	-7.3% (inactive)	-170% (inactive)	142	-0.552	-0.778	0.548	-4.27% (inactive)	-0.482 (inactive)	-7.6e-05 (inactive)	0.00668 (inactive)	inactive	-6.21% (inactive)
CCCCCCOc1ccc(C(=O)n2cnc(N)n2)cc1	664	-4.5% (inactive)	-26.7% (inactive)	174	0.344	0.534	-0.706	-5.95% (inactive)	-0.508 (inactive)	-7.5e-05 (inactive)	0.00638 (inactive)	inactive	0.29% (inactive)
O=C1C=C(O)CC(c2ccc(Cl)c(Cl)c2)C1 (stereo unspecified)	606	4.8% (inactive)	-56.5% (inactive)	115	0.34	0.0724	0.952	14.7% (inactive)	-0.41 (inactive)	-4.9e-05 (inactive)	0.00481 (inactive)	inactive	-8.94% (inactive)
N#Cc1c2c(c(-c3ccccc3)[nH]c1=O)CCCC2	580	-9.4% (inactive)	-88.6% (inactive)	140	-0.665	-0.156	-4.21	16.5% (inactive)	-0.377 (inactive)	-0.000105 (inactive)	0.00448 (inactive)	inactive	-4.11% (inactive)
COc1cc(S(=O)(=O)N2CCN(C)CC2)c(OC)cc1Br	616	13.9% (inactive)	-43.1% (inactive)	114	0.0206	-1.18	-0.865	1.63% (inactive)	-0.424 (inactive)	-3.6e-05 (inactive)	0.00502 (inactive)	inactive	21% (inactive)
CC(C)=CCC(C)(C)CNC(=O)NC1CCCCC1	577	-4.2% (inactive)	-143% (inactive)	147	-0.346	-0.203	-0.256	-0.584% (inactive)	-0.459 (inactive)	-0.000111 (inactive)	0.00622 (inactive)	inactive	19.5% (inactive)
CCCNC1=C(C)C(=O)CC1	602	-0.5% (inactive)	-37.1% (inactive)	120	-1.42	0.756	1.36	-0.233% (inactive)	-0.481 (inactive)	-4.1e-05 (inactive)	0.00471 (inactive)	inactive	3.26% (inactive)
COc1cc2nc(-c3ccccc3)nc(N3CCCC3)c2cc1OC	397	-11.2% (inactive)	-164% (inactive)	154	0.13	-0.48	0.0689	1.42% (inactive)	-0.433 (inactive)	-0.000105 (inactive)	0.00381 (inactive)	inactive	17.6% (inactive)
COC(=O)c1ccc(CN(C(C)=O)c2ccccc2)o1	547	0.8% (inactive)	-113% (inactive)	141	0.183	-0.22	-0.676	15.4% (inactive)	-0.471 (inactive)	-9.4e-05 (inactive)	0.00509 (inactive)	inactive	34.2% (inactive)
Nc1c2c(nc3ccccc13)N(c1ccccc1)CC2	585	0.4% (inactive)	60.7% (active)	92.9	0.356	-0.531	-0.713	-2.09% (inactive)	-0.0969 (active)	-1.3e-05 (inactive)	0.00425 (inactive)	inactive; toxic	15.7% (inactive)
Cc1cc(C)n(-c2c(F)c(F)c(CN3CCCCC3)c(F)c2F)n1	557	6.8% (inactive)	29.4% (inactive)	107	-0.661	0.711	-1.05	17.8% (inactive)	-0.349 (inactive)	1.9e-06 (inactive)	0.00483 (inactive)	inactive	26% (inactive)
CC(NC(=O)CSc1nc2c(cc1C#N)CN(C)CC2)c1ccccc1 (stereo unspecified)	739	5.9% (inactive)	-3.5% (inactive)	170	0.748	-0.601	-0.682	6.04% (inactive)	-0.429 (inactive)	-3.9e-05 (inactive)	0.00365 (inactive)	inactive	11.3% (inactive)
CC1(C)Cc2c(C#N)c(N3CCN(C(=O)c4ccco4)CC3)nc(Cc3ccccc3)c2CO1	541	-6.6% (inactive)	2.1% (inactive)	97.1	1.26	-0.345	-0.81	12.8% (inactive)	-0.499 (inactive)	4.3e-05 (inactive)	0.00414 (inactive)	inactive	16.1% (inactive)
CN(C)CCCNCCCCNC(=O)/C=N/O	458	3.8% (inactive)	-56.6% (inactive)	143	-0.174	-0.575	1.08	17.7% (inactive)	-0.441 (inactive)	-3.9e-05 (inactive)	0.00523 (inactive)	inactive	6.6% (inactive)
CCOC(=O)CCNc1n[nH]c(=O)[nH]c1=O	611	29.6% (active)	-2.5% (inactive)	107	0.833	0.318	-1.89	15.5% (inactive)	-0.497 (inactive)	-1.9e-05 (inactive)	0.00518 (inactive)	inactive	-1.35% (inactive)
O=C(NCCCNCc1ccccc1)/C(=N\O)c1ccccc1	518	-4.7% (inactive)	-1% (inactive)	164	-0.176	1.16	0.402	15.9% (inactive)	-0.401 (inactive)	-5.4e-05 (inactive)	0.00368 (inactive)	inactive	7.18% (inactive)
Cc1ccc(C2CC(c3cccs3)n3nc(N)nc3N2)cc1 (stereo unspecified)	390	-2% (inactive)	-110% (inactive)	149	-0.677	0.494	-0.466	3.56% (inactive)	-0.429 (inactive)	-0.000111 (inactive)	0.00581 (inactive)	inactive	31.5% (inactive)
COC(=O)[C@H]1CCCN1C(=O)Nc1cccc(Oc2c(F)c(F)c(F)c(F)c2F)c1	709	-2.1% (inactive)	2.5% (inactive)	205	0.848	0.709	0.784	13.4% (inactive)	-0.396 (inactive)	-4.7e-05 (inactive)	0.00536 (inactive)	inactive	36.9% (inactive)
CC(Sc1ccc2ccccc2n1)C(=O)O (stereo unspecified)	709	-5.5% (inactive)	23% (inactive)	185	0.12	0.234	-0.321	7.21% (inactive)	-0.478 (inactive)	-9e-05 (inactive)	0.00615 (inactive)	inactive	-8.1% (inactive)
COc1ccc(/C(O)=C2\C(=O)C(=O)N(CCN(C)C)C2c2cccc(OC)c2OC)cc1Cl (stereo unspecified)	629	-9.8% (inactive)	-43.6% (inactive)	170	-0.541	-0.411	-0.226	11.4% (inactive)	-0.443 (inactive)	-3.1e-05 (inactive)	0.00451 (inactive)	inactive	10.3% (inactive)
Cc1cc(=O)n(CCC(=O)O)c2ccccc12	722	-2.6% (inactive)	-33.8% (inactive)	175	1.44	-0.504	-1.75	5.95% (inactive)	-0.48 (inactive)	-8.8e-05 (inactive)	0.0062 (inactive)	inactive	-13% (inactive)
